Source: ChEMBL document CHEMBL4219033, “Anticancer activity profiling of parthenolide analogs generated via P450-mediated chemoenzymatic synthesis” (2018)

Tests used:
Format in all cases: functional
A549 = test: Cytotoxicity against human A549 cells assessed as cell viability at 10 uM after 24 hrs by MTT assay relative to control; conditions: A549, 24 h, read-out: Activity
In short: (§1)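 Adherent lines in DMEM plus 10% FBS and penicillin-streptomycin, 37 °C, 5% CO2, lifted with Accutase. Seeded at 500–10,000 cells/well and rested 15 h. Compounds from 10 mM DMSO stocks dosed at 10 µM final, 1% DMSO final, n = 5, for 24 h. Medium then swapped for 1 mg/ml MTT in phenol-red-free medium for 3 h at 37 °C. Formazan dissolved in DMSO, OD read at 550 nm. Viability normalised to 1% DMSO vehicle control.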

SK-N-MC = test: Cytotoxicity against human SK-N-MC cells assessed as cell viability at 10 uM after 24 hrs by MTT assay relative to control; conditions: read-out: Activity; in short: as §1
JeKo-1 [1] = test: Cytotoxicity against human JeKo1 cells assessed as cell viability at 10 uM after 24 hrs by MTT assay relative to control; conditions: JeKo-1, 24 h, read-out: Activity
In short: (§2)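 Suspension lines grown in α-MEM plus 10% FBS and penicillin-streptomycin, 37 °C, 5% CO2. Seeded at 30,000 cells/well in phenol-red-free α-MEM and rested 15 h. Exposed to 10 µM, or 2 µM in the lower-dose repeat, at 1% DMSO final for 24 h. 5 mg/ml MTT added directly for 3 h at 37 °C. Plates spun, formazan dissolved in DMSO, OD read at 550 nm. Viability relative to vehicle.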

SJSA-1 = test: Cytotoxicity against human SJSA1 cells assessed as cell viability at 10 uM after 24 hrs by MTT assay relative to control; conditions: SJSA-1, 24 h, read-out: Activity; in short: as §1
MDA-MB-231 = test: Cytotoxicity against human MDA-MB-231 cells assessed as cell viability at 10 uM after 24 hrs by MTT assay relative to control; conditions: MDA-MB-231, 24 h, read-out: Activity; in short: as §1
JeKo-1 [2] = test: Cytotoxicity against human JeKo1 cells assessed as cell viability at 2 uM after 24 hrs by MTT assay relative to control; conditions: JeKo-1, 24 h, read-out: Activity; in short: as §2
Jurkat [3] = test: Cytotoxicity against human Jurkat cells assessed as cell viability at 10 uM after 24 hrs by MTT assay relative to control; conditions: read-out: Activity; in short: as §2
HCT-116 [4] = test: Cytotoxicity against human HCT116 cells assessed as cell viability after 24 hrs by MTT assay; conditions: HCT-116, 24 h, read-out: LC50 (the source's name)
In short: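 Adherent cells grown in DMEM with 10% FBS and penicillin-streptomycin, dissociated with Accutase, seeded at 500–10,000 cells/well and held 15 h before treatment. Compounds diluted from 10 mM DMSO stocks, final 1% DMSO, for 24 h at 37 °C, 5% CO2. Medium replaced with 1 mg/ml MTT for 3 h, formazan dissolved in DMSO, OD 550 nm. LC50 from dose-response curves normalized to 1% DMSO vehicle.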

SK-MEL-2 = test: Cytotoxicity against human SK-MEL-2 cells assessed as cell viability at 10 uM after 24 hrs by MTT assay relative to control; conditions: SK-MEL-2, 24 h, read-out: Activity; in short: as §1
HCT-116 [5] = test: Cytotoxicity against human HCT116 cells assessed as cell viability at 10 uM after 24 hrs by MTT assay relative to control; conditions: HCT-116, 24 h, read-out: Activity; in short: as §1
Jurkat [6] = test: Cytotoxicity against human Jurkat cells assessed as cell viability at 2 uM after 24 hrs by MTT assay relative to control; conditions: read-out: Activity; in short: as §2
PC-3 = test: Cytotoxicity against human PC3 cells assessed as cell viability at 10 uM after 24 hrs by MTT assay relative to control; conditions: PC-3, 24 h, read-out: Activity; in short: as §1
HeLa = test: Cytotoxicity against human HeLa cells assessed as cell viability at 10 uM after 24 hrs by MTT assay relative to control; conditions: read-out: Activity; in short: as §1
JeKo-1 [7] = test: Cytotoxicity against human JeKo1 cells assessed as cell viability after 24 hrs by MTT assay; conditions: JeKo-1, 24 h, read-out: LC50 (the source's name)
In short: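 Suspension cells grown in α-MEM with 10% FBS and penicillin-streptomycin, seeded at 30,000 cells/well in phenol red-free medium and held 15 h before treatment. Compounds diluted from 10 mM DMSO stocks, final 1% DMSO, for 24 h. MTT (5 mg/ml stock) added directly for 3 h at 37 °C, then centrifugation, DMSO solubilization, OD 550 nm. LC50 from dose-response curves normalized to vehicle.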

Row | Structure (SMILES) | viability at 10 µM (A549) | viability at 10 µM (SK-N-MC) | viability at 10 µM (JeKo-1 [1]) | viability at 10 µM (SJSA-1) | viability at 10 µM (MDA-MB-231) | viability at 2 µM (JeKo-1 [2]) | viability at 10 µM (Jurkat [3]) | CC50 (HCT-116 [4]) | viability at 10 µM (SK-MEL-2) | viability at 10 µM (HCT-116 [5]) | viability at 2 µM (Jurkat [6]) | viability at 10 µM (PC-3) | viability at 10 µM (HeLa) | CC50 (JeKo-1 [7])
1 | C=C1C(=O)O[C@@H]2[C@H]3O[C@]3(C)CC/C=C(/C)[C@@H](OC(=O)Nc3ccc(F)cc3F)C[C@@H]12 | 68.9% | 91.3% | -2.6% | 100% | 96.4% | 80.4% | 0% | 11.8 µM | 85.8% | 17.6% | 85.8% | 82.8% | 76.3% | 
2 | C=C1C(=O)O[C@@H]2[C@H]3O[C@]3(C)CC/C=C(/COC(=O)Nc3ccc(F)cc3F)CC[C@@H]12 | 70.6% | 95.6% | -2.1% | 100% | 88.5% | 78.3% | 0% |  | 84.5% | 33.2% | 86.2% | 89.8% | 89.7% | 6.7 µM
3 | C=C1C(=O)O[C@@H]2[C@H]3O[C@]3(C)CC/C=C(/COC(=O)c3coc(-c4ccc(Br)cc4)c3)CC[C@@H]12 | 74.8% | 66.1% | 7.4% | 47.7% | 91% | 100% | 0% | 11.8 µM | 78.8% | 11.8% | 89% | 65.9% | 57.6% | 
4 | C=C1C(=O)O[C@@H]2[C@H]3O[C@]3(C)CC/C=C(/C)[C@@H](OC(=O)c3cc(-c4ccc(Cl)cc4)on3)C[C@@H]12 | 98.4% | 70.7% | -2.7% | 92.7% | 84.7% | 96.9% | 0% | 8.3 µM | 85.8% | 14.2% | 95.7% | 71.7% | 63.5% | 
5 | C=C1C(=O)O[C@@H]2[C@H]3O[C@]3(C)CC/C=C(/COC(=O)Nc3cccc4ccccc34)CC[C@@H]12 | 84.5% | 104% | 16.8% | 98.3% | 100% | 102% | 89% |  | 73.6% | 100% | 96% | 81.9% | 75% | 
6 | C=C1C(=O)O[C@@H]2[C@H]3O[C@]3(C)CC/C=C(/C)[C@@H](OC(C(=O)OCc3ccccc3)c3ccccc3)C[C@@H]12 (stereo partly specified) | 69.8% | 84.1% | -1.3% | 103% | 101% | 89.4% | 0.6% |  | 66.3% | 63.7% | 82% | 91.9% | 79% | 
7 | C=C1C(=O)O[C@@H]2[C@H]3O[C@]3(C)CC/C=C(/COC(=O)c3cc(-c4ccc(Cl)cc4)on3)CC[C@@H]12 | 102% | 64.5% | 39.4% | 100% | 100% | 90.6% | 47.1% |  | 98.6% | 103% | 94% | 95.2% | 88.4% | 
8 | C=C1C(=O)O[C@@H]2[C@H]3O[C@]3(C)CC/C=C(/C)[C@@H](OC(C(=O)OCC)c3ccc(C(F)(F)F)cc3)C[C@@H]12 (stereo partly specified) | 70.4% | 69.8% | -1.4% | 100% | 77.6% | 76.3% | 0% |  | 71.2% | 20% | 80.6% | 60.4% | 67.1% | 
9 | C=C1C(=O)O[C@@H]2[C@H]3O[C@]3(C)CC/C=C(\C)[C@@H](OC(=O)c3ccc(C(F)(F)F)cc3)C[C@@H]12 | 90.4% | 67.4% | 23.3% | 58.2% | 69% | 93.6% | 93.2% |  | 88.1% | 40% | 78.9% | 47.6% | 68% | 
10 | C=C1C(=O)O[C@@H]2[C@H]3O[C@]3(C)CC/C=C(/COc3coc(-c4ccc(Br)cc4)c3)CC[C@@H]12 | 95.2% | 90.9% | -2% | 93.7% | 87.1% | 98.8% | 0% |  | 103% | 26.4% | 87.6% | 97.1% | 59.2% | 
11 | C=C1C(=O)O[C@@H]2[C@H]3O[C@]3(C)CC/C=C(/COC(C(=O)OCC)c3ccc(C(F)(F)F)cc3)CC[C@@H]12 (stereo partly specified) | 74.8% | 96.9% | 26.4% | 100% | 96.3% | 89.3% | 29.3% |  | 89.8% | 77.5% | 90.2% | 87.2% | 89.6% | 
